Measured values as given in PMC6605684 (The Journal of General Physiology, 2019).
Entries after “also recorded” stand apart in the source; their conditions may differ.

Legend:
WT-CFTR [1] = molecular target: T1, WT-CFTR (Homo sapiens, UniProt P13569); assay: Inside-out patch-clamp of CFTR currents in transfected CHO cells; type: cell-based; conditions: mean
In short: (§1)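 CFTR construct and GFP plasmid cotransfected into CHO cells, held at 27°C for 2–6 d. Inside-out patches at room temperature, −30 mV, NMDG-Cl solutions at pH 7.4. Channels preactivated with 25 IU PKA plus 2 mM MgATP, then test compound (max 40 µM) applied in 2 mM ATP. ATP-subtracted steady-state currents normalized to the 3 µM response in the same patch. Hill fit with base 0 and maximum 1; EC50 ± SD of fit; 3–7 patches per point.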

S263A-CFTR = S263A-CFTR (Homo sapiens, UniProt P13569, S263A); assay: as above; type: cell-based; conditions: 200 nM VX-770, mean
In short: as §1

F304Y-mCFTR = F304Y-mCFTR (Mus musculus, UniProt P26361, F304Y); assay: as above; type: cell-based
In short: as §1

Y304A-CFTR = Y304A-CFTR (Homo sapiens, UniProt P13569, Y304A); assay: Inside-out patch-clamp of CFTR currents in transfected CHO cells; type: cell-based; conditions: 200 nM VX-770, mean
In short: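 Relaxation assay: PKA-preactivated channels in 2 mM ATP at −30 mV exposed to test compound through a fast three-barrel perfusion system (dead time ∼30 ms). Current decay after sudden removal of 3 µM compound fitted with a single exponential to give relaxation time constant τ.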

WT-CFTR [2] = molecular target: T1, WT-CFTR; conditions: ref Jih and Hwang, 2013; cited from earlier work
N1138L/G551D-CFTR = N1138L/G551D-CFTR (Homo sapiens, UniProt P13569, G551D/N1138L); assay: Inside-out patch-clamp of CFTR currents in transfected CHO cells; type: cell-based; conditions: mean
In short: as §1

F312A-CFTR = F312A-CFTR (Homo sapiens, UniProt P13569, F312A); assay: Inside-out patch-clamp of CFTR currents in transfected CHO cells; type: cell-based; conditions: 200 nM VX-770, 30 µM ATP, mean
F229A-CFTR = F229A-CFTR (Homo sapiens, UniProt P13569, F229A); assay: Inside-out patch-clamp of CFTR currents in transfected CHO cells; type: cell-based; conditions: 200 nM VX-770, mean
In short: as §1

S182A-CFTR = S182A-CFTR (Homo sapiens, UniProt P13569, S182A); assay: as above; type: cell-based; conditions: 200 nM VX-770, mean
In short: as §1

WT-mCFTR = WT-mCFTR (Mus musculus, UniProt P26361); assay: Inside-out patch-clamp of CFTR currents in transfected CHO cells; type: cell-based; conditions: 200 nM VX-770, 2 mM ATP
In short: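 Mouse CFTR expressed in CHO cells; inside-out patches. Phosphorylated channels opened by 2 mM ATP before the potentiator was applied (one potentiator at 200 nM). 5 µM CFTRinh-172 added at the end of each recording for baseline.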

F236A-CFTR = F236A-CFTR (Homo sapiens, UniProt P13569, F236A); assay: Inside-out patch-clamp of CFTR currents in transfected CHO cells; type: cell-based; conditions: 200 nM VX-770, mean
In short: as §1

S1141K/G551D-CFTR = S1141K/G551D-CFTR (Homo sapiens, UniProt P13569, G551D/S1141K); assay: as above; type: cell-based; conditions: mean
In short: as §1

G551D-CFTR = G551D-CFTR (Homo sapiens, UniProt P13569, G551D); assay: as above; type: cell-based
In short: as §1

D924N-CFTR = D924N-CFTR (Homo sapiens, UniProt P13569, D924N); assay: as above; type: cell-based; conditions: 200 nM VX-770, 2 mM ATP, mean
In short: as §1

T1 sequence (P13569 whole entry): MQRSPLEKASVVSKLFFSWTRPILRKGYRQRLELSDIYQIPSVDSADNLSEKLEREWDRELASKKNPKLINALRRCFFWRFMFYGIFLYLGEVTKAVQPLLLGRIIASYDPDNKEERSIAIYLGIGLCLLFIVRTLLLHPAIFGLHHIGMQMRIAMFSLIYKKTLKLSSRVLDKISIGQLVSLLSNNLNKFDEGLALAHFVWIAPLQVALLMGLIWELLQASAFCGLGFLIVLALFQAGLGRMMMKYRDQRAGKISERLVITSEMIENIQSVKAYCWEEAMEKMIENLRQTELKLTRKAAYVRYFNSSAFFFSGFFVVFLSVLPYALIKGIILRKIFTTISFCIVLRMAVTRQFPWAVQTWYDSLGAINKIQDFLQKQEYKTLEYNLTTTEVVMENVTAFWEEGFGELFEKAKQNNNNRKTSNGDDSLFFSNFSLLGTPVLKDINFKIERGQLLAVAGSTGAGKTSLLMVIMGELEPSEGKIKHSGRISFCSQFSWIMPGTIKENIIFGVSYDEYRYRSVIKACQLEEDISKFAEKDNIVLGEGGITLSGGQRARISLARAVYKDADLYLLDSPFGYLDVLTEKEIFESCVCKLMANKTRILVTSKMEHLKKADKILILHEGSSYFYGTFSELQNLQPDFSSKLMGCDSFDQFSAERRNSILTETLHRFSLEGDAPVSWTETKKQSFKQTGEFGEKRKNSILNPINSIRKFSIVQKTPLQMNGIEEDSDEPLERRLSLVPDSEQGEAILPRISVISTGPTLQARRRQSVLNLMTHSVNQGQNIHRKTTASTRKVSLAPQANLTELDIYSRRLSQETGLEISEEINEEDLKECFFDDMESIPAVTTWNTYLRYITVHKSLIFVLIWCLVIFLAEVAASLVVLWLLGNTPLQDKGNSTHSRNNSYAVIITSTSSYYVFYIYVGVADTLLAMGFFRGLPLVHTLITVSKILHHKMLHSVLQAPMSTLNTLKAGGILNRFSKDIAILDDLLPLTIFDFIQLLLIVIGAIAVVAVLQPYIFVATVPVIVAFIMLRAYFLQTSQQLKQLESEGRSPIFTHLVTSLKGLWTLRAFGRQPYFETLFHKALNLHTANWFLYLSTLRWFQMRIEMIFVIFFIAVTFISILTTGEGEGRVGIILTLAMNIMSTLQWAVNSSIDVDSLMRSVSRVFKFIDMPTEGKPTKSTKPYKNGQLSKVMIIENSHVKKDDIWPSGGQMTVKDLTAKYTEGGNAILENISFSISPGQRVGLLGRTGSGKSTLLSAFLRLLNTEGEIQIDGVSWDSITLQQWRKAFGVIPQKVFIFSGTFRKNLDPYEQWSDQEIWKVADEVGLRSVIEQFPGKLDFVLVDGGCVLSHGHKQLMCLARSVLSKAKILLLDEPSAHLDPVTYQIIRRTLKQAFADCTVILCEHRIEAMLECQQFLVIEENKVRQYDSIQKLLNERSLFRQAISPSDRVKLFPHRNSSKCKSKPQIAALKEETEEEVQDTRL
Chain of N1138L/G551D-CFTR (P13569 whole entry G551D/N1138L): as the sequence (P13569 whole entry) above, with G551D, N1138L counted along it
Chain of S263A-CFTR (P13569 whole entry S263A): as the sequence (P13569 whole entry) above, with S263A counted along it
Chain of G551D-CFTR (P13569 whole entry G551D): as the sequence (P13569 whole entry) above, with G551D counted along it
Chain of S182A-CFTR (P13569 whole entry S182A): as the sequence (P13569 whole entry) above, with S182A counted along it
Chain of S1141K/G551D-CFTR (P13569 whole entry G551D/S1141K): as the sequence (P13569 whole entry) above, with G551D, S1141K counted along it
Chain of Y304A-CFTR (P13569 whole entry Y304A, the tested form may be a part): as the sequence (P13569 whole entry) above, with Y304A counted along it
Chain of F304Y-mCFTR (P26361 whole entry F304Y): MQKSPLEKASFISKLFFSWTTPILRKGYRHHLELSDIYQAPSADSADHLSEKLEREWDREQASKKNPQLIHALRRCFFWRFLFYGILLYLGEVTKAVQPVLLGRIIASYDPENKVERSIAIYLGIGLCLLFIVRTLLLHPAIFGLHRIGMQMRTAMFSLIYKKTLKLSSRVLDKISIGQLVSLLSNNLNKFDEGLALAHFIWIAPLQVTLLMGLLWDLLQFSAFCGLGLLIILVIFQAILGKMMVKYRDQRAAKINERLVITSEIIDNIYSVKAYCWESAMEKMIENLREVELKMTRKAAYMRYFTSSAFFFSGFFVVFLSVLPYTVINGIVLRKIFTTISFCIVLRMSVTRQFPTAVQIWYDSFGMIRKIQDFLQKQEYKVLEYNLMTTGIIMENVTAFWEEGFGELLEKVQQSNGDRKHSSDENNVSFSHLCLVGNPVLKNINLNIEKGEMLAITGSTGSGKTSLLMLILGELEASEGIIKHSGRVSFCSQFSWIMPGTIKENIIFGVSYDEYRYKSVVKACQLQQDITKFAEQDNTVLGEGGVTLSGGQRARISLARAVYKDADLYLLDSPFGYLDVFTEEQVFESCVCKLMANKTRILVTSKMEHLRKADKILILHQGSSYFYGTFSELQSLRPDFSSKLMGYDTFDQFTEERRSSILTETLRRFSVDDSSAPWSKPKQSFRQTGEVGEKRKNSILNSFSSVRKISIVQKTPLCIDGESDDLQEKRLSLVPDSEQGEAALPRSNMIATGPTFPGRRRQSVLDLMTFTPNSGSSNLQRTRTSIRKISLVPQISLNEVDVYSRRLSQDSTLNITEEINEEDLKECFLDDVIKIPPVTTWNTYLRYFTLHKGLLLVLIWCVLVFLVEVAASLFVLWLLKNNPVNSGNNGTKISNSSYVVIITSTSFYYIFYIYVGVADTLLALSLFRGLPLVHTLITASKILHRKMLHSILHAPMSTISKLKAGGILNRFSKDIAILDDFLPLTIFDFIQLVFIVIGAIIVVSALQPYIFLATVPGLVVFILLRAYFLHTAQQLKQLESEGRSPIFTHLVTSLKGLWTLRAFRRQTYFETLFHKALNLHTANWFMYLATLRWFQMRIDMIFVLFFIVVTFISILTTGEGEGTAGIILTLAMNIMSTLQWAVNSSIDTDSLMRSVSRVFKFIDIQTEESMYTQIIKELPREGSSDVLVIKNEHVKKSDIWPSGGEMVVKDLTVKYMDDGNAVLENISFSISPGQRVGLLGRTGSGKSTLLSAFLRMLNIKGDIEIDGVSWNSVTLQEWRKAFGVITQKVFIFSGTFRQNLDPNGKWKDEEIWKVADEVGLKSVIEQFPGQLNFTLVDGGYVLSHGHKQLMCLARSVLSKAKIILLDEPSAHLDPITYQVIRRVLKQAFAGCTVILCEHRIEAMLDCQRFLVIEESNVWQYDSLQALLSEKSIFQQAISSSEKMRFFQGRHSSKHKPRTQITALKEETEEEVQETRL
Chain of F229A-CFTR (P13569 whole entry F229A): as the sequence (P13569 whole entry) above, with F229A counted along it
Chain of D924N-CFTR (P13569 whole entry D924N): as the sequence (P13569 whole entry) above, with D924N counted along it
Chain of F312A-CFTR (P13569 whole entry F312A): as the sequence (P13569 whole entry) above, with F312A counted along it
Chain of F236A-CFTR (P13569 whole entry F236A): as the sequence (P13569 whole entry) above, with F236A counted along it
Chain of WT-mCFTR (P26361 whole entry): as the sequence (P26361 whole entry F304Y) above, with Y304F counted along it

CC(C)(C)c1cc(C(C)(C)C)c(NC(=O)c2c[nH]c3ccccc3c2=O)cc1O [VX-770, N-(2,4-di-tert-butyl-5-hydroxyphenyl)-4-oxo-1,4-dihydroquinoline-3-carboxamide]
τoff (VX-770) (WT-CFTR [1]; current decay on removal of 200 nM VX-770, 2 mM ATP): 361 ± 39 s | τon (VX-770) (WT-CFTR [1]; current rise on application of 200 nM VX-770, 2 mM ATP): 6.7 ± 1.2 s | τoff (VX-770) (S263A-CFTR): 288 ± 68 s | τon (VX-770) (S263A-CFTR): 6.1 ± 1.5 s | Potentiation of currents by VX-770 (F304Y-mCFTR): restores the potentiating effects; also recorded: Restoring the effect | τoff (VX-770) (Y304A-CFTR): 18 ± 6 s | τon (VX-770) (Y304A-CFTR): 49 ± 11 s | Saturating concentration for VX-770 (WT-CFTR [2]): 200 nM | τoff (VX-770) (N1138L/G551D-CFTR): 268 ± 25 s | τon (VX-770) (N1138L/G551D-CFTR): 18 ± 5 s | τoff (VX-770) (F312A-CFTR): 38 ± 5 s | τon (VX-770) (F312A-CFTR): 15 ± 1 s | τoff (VX-770) (F229A-CFTR): 338 ± 49 s | τon (VX-770) (F229A-CFTR): 6.2 ± 1.3 s | τoff (VX-770) (S182A-CFTR): 343 ± 96 s | τon (VX-770) (S182A-CFTR): 8.2 ± 1.5 s | Potentiation of currents by VX-770 (WT-mCFTR): fails to potentiate | τoff (VX-770) (F236A-CFTR): 173 ± 45 s | τon (VX-770) (F236A-CFTR): 19 ± 8 s | τoff (VX-770) (S1141K/G551D-CFTR): 221 ± 50 s | τon (VX-770) (S1141K/G551D-CFTR): 14 ± 6 s | τoff (VX-770) (G551D-CFTR; current decay on removal of VX-770, mean): 68 ± 14 s | τon (VX-770) (G551D-CFTR; current rise on application of VX-770, mean): 5.9 ± 2.4 s | τoff (VX-770) (D924N-CFTR): 115 ± 7 s | τon (VX-770) (D924N-CFTR): 78 ± 18 s
